Reference: article PMC9072748 (RSC Advances, 2019)
Read-outs that look alike come from different tables or passages of the source.

Assays:
HepG2 cells [1] = assay: MTT cytotoxicity assay on HepG2 cells; type: cell-based, human; settings: 24 h incubation
Outline: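 HepG2 grown in DMEM with 10% FBS and penicillin/streptomycin (100 μg mL−1 each) at 37 °C, 5% CO2. Seeded at 1 × 10^4 cells/mL, 24 h, then exposed to test compound at 10–50 μM (10 μM steps) for 24 h. MTT (5 mg mL−1 in PBS) added for 2–4 h; formazan dissolved in DMSO; read at 560 nm against 1% DMSO control. IC50 from nonlinear regression of % viability versus concentration.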

CT-DNA [2] = assay: Fluorescence EtBr exchange titration on CT-DNA; type: binding; settings: for Stern–Volmer quenching constant K sv × 10^−3: Tris–HCl buffer pH 7.2, head: Ksv × 10^−3; for bimolecular quenching rate constant k q × 10^−13: τ0 = 23 ns, head: kq × 10^−13
Outline: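 CT-DNA (10 μM) premixed with EtBr (10 μM) in 5.0 mM Tris–HCl/50 mM NaCl, pH 7.2, then held 4 h at 4 °C. Titrated with incremental aliquots of 5.0 mM test-compound stock in 50% DMSO. Excitation 500 nm; emission decrease recorded over 520–700 nm. Filter-effect corrections applied. DNA concentration set from A260 (ε ≈ 6600 M−1 cm−1).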

BSA = BSA (Bos taurus, UniProt P02769); assay: BSA tryptophan fluorescence quenching titration; type: binding, Bovine; settings: for number of binding sites, n / binding constant K F × 10^−5: Scatchard equation; for binding constant K F × 10^−5: head: KF × 10^−5; for Stern–Volmer quenching constant K sv × 10^−5: Tris–HCl/50 mM NaCl pH 7.2, head: Ksv × 10^−5; for bimolecular quenching rate constant k q × 10^−10: head: kq × 10^−10
BSA, sequence (P02769 25-607): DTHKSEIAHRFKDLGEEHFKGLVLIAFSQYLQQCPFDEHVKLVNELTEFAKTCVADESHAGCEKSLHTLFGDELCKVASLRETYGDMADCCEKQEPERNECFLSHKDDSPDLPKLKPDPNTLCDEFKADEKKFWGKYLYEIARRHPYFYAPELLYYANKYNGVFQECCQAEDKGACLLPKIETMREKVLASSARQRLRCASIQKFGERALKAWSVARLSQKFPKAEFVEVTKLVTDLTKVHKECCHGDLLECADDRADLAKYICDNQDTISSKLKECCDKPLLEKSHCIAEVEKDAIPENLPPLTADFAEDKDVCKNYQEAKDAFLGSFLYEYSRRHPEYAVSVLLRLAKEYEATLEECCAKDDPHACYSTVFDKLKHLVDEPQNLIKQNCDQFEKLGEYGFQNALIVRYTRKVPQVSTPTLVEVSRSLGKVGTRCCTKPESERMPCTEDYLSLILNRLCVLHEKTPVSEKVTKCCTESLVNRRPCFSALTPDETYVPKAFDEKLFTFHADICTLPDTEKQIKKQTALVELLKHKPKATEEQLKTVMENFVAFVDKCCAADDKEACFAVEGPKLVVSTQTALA
Outline: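 BSA stock (10.4 μM) made in 5.0 mM Tris–HCl/50 mM NaCl, pH 7.2, with concentration set from A278 (ε 4.4 × 10^4 M−1 cm−1). Equilibrated buffered BSA with test compound at 0–130 μM at room temperature. Excitation 278 nm; tryptophan emission read over 250–450 nm. Ksv taken from the slope of Io/I versus [Q].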

HepG2 cells [3] = settings: cited from earlier work
CT-DNA [4] = assay: Viscosity measurements of CT-DNA; settings: 5.0 mM Tris–HCl buffer, pH 7.2; 1.0–6.0 mM
Outline: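 Sonicated CT-DNA held at constant concentration (5.0 mM) with added test compound, EtBr as reference. After 15 min equilibration, flow time measured in triplicate with a stopwatch. η = (t − t0)/t0, with t0 the flow time of buffer alone. Results plotted as (η/η0)^1/3 versus binding ratio.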

| Compound | IC50 (HepG2 cells [1]) [µM] | Stern–Volmer quenching constant K sv × 10^−3 (CT-DNA [2]) [M^−1] | bimolecular quenching rate constant k q × 10^−13 (CT-DNA [2]) [M^−1 s^−1] | number of binding sites, n (BSA) | binding constant K F × 10^−5 (BSA) [M^−1] | Stern–Volmer quenching constant K sv × 10^−5 (BSA) [M^−1] | bimolecular quenching rate constant k q × 10^−10 (BSA) [M^−1 s^−1] | IC50 (HepG2 cells [3]) [µM] | relative viscosity of CT-DNA solutions with increasing concentration (CT-DNA [4]) |
| --- | --- | --- | --- | --- | --- | --- | --- | --- | --- |
| [Cl][Pt][Cl].c1ccc(-c2nc3ccccc3nc2-c2ccccn2)nc1 [bpqPtCl2] | 15.7 ± 1.6 | 2.43 ± 0.02 | 1.06 ± 0.10 | 0.98 ± 0.03 | 1.93 ± 0.02 | 2.47 ± 0.03 | 4.97 ± 0.2 |  |  |
| Cc1cc2nc(-c3ccccn3)c(-c3ccccn3)nc2cc1C.[Cl][Pt][Cl] [dmbpqPtCl2] | 14.9 ± 1.4 | 3.26 ± 0.05 | 1.47 ± 0.16 | 0.98 ± 0.03 | 2.97 ± 0.07 | 3.47 ± 0.11 | 6.98 ± 0.3 |  |  |
| N.N.[Cl][Pt][Cl] [cisplatin] |  |  |  |  |  |  |  | 17.9 ± 2.1 |  |
| CC[n+]1c(-c2ccccc2)c2cc(N)ccc2c2ccc(N)cc21.[Br-] [EtBr, 3,8-diamino-5-ethyl-6-phenylphenanthridinium bromide] |  |  |  |  |  |  |  |  | increased dramatically |
| [Cl][Pt][Cl].c1ccc(-c2nc3cc4ccccc4cc3nc2-c2ccccn2)nc1 [bbqPtCl2] | 17.4 ± 2 | 5.49 ± 0.07 | 2.52 ± 0.22 | 1.01 ± 0.05 | 5.34 ± 0.10 | 4.78 ± 0.19 | 9.61 ± 0.5 |  |  |
